In ChEMBL document CHEMBL1811868, “Structure-activity relationship of 2-hydroxy-2-aryl-2,3-dihydro-imidazo[1,2-a]pyrimidinium salts and 2N-substituted 4(5)-aryl-2-amino-1H-imidazoles as inhibitors of biofilm formation by Salmonella Typhimurium and Pseudomonas aeruginosa” (Bioorg Med Chem, 2011):
Active and inactive are the calls of the source. Unless noted, the rule behind the calls is not given here.

Assays:
[1] = system: Salmonella typhimurium; test: Antimicrobial activity against Salmonella Typhimurium ATCC 14028 assessed as inhibition of planktonic cell growth at 150 uM after 24 hrs by […]; format: functional, organism-based; settings: Salmonella enterica subsp. enterica serovar Typhimurium
In short: (§1)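 Planktonic growth was followed by Bioscreen growth curves, not by crystal violet. Overnight cultures were diluted 1:200 in TSB 1/20 and received compound serially diluted in DMSO or EtOH, in triplicate, with solvent controls. Plates were shaken at 25 °C for at least 24 h, reading A600 every 15 min.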

[2] = system: Salmonella typhimurium; test: Antimicrobial activity against Salmonella Typhimurium ATCC 14028 assessed as inhibition of planktonic cell growth at IC50 after 24 hrs by […]; format: functional, organism-based; settings: Salmonella enterica subsp. enterica serovar Typhimurium; in short: as §1
[3] = system: Pseudomonas aeruginosa; test: Antimicrobial activity against Pseudomonas aeruginosa PA14 assessed as inhibition of planktonic cell growth at 80 uM after 24 hrs by […]; format: functional, organism-based; in short: as §1
[4] = system: Pseudomonas aeruginosa; test: Antimicrobial activity against Pseudomonas aeruginosa PA14 assessed as inhibition of planktonic cell growth at IC50 after 24 hrs by […]; format: functional, organism-based; in short: as §1
[5] = system: Salmonella typhimurium; test: Antimicrobial activity against Salmonella Typhimurium ATCC 14028 assessed as inhibition of biofilm formation after 24 hrs by spectrophotometry; format: functional, organism-based, Salmonella enterica subsp. enterica serovar Typhimurium; settings: Salmonella enterica, ATCC 14028, 24 h
In short: (§2)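 Static peg-lid biofilm prevention assay. Twofold serial dilutions in TSB diluted 1/20, 2–3 repeats per compound. Overnight S. Typhimurium ATCC14028 (LB-grown) or P. aeruginosa PA14 (TSB-grown) cultures were diluted 1:100, giving ~10^6 cells/well, then incubated 24 h at 25 °C without shaking. Pegs were PBS-washed, stained 30 min with 0.1% crystal violet, extracted with 30% acetic acid and read at OD570. IC50 was fitted from the concentration gradient.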

[6] = system: Pseudomonas aeruginosa; test: Antimicrobial activity against Pseudomonas aeruginosa PA14 assessed as inhibition of biofilm formation at 25 to 50 uM after 24 hrs by spectrophotometry; format: functional; in short: as §2
[7] = system: Pseudomonas aeruginosa; test: Antimicrobial activity against Pseudomonas aeruginosa PA14 assessed as inhibition of biofilm formation after 24 hrs by spectrophotometry; format: functional, organism-based; settings: PA14, 24 h; in short: as §2
[8] = system: Salmonella typhimurium; test: Antimicrobial activity against Salmonella Typhimurium ATCC 14028 assessed as inhibition of planktonic cell growth at 40 uM after 24 hrs by […]; format: functional, organism-based; settings: Salmonella enterica subsp. enterica serovar Typhimurium; in short: as §1
[9] = system: Salmonella typhimurium; test: Antimicrobial activity against Salmonella Typhimurium ATCC 14028 assessed as inhibition of planktonic cell growth at 200 uM after 24 hrs by […]; format: functional, organism-based; settings: Salmonella enterica subsp. enterica serovar Typhimurium; in short: as §1
[10] = system: Pseudomonas aeruginosa; test: Antimicrobial activity against Pseudomonas aeruginosa PA14 assessed as inhibition of planktonic cell growth at 40 uM after 24 hrs by […]; format: functional, organism-based; in short: as §1
[11] = system: Salmonella typhimurium; test: Antimicrobial activity against Salmonella Typhimurium ATCC 14028 assessed as inhibition of planktonic cell growth at 20 uM after 24 hrs by […]; format: functional, organism-based; settings: Salmonella enterica subsp. enterica serovar Typhimurium; in short: as §1
[12] = system: Pseudomonas aeruginosa; test: Antimicrobial activity against Pseudomonas aeruginosa PA14 assessed as inhibition of planktonic cell growth at 20 uM after 24 hrs by […]; format: functional, organism-based; in short: as §1
[13] = system: Pseudomonas aeruginosa; test: Antimicrobial activity against Pseudomonas aeruginosa PA14 assessed as inhibition of planktonic cell growth at 100 uM after 24 hrs by […]; format: functional, organism-based; in short: as §1
[14] = system: Pseudomonas aeruginosa; test: Antimicrobial activity against Pseudomonas aeruginosa PA14 assessed as inhibition of planktonic cell growth at 10 uM after 24 hrs by […]; format: functional, organism-based; in short: as §1

SMILES | growth inhibition (GI) [2] | growth inhibition (GI) [4] | IC50 [5] [µM] | growth inhibition (GI) [6] [%] | IC50 [7] [µM] | growth inhibition (GI) [8] | further results
Nc1ncc(-c2ccccc2)[nH]1 | inactive | inactive |  |  |  |  | growth inhibition (GI) [1]: inactive; growth inhibition (GI) [3]: inactive
CCCCCCCCCCCN1c2nccc[n+]2C[C@@]1(O)c1ccc(Cl)cc1.[Br-] |  |  | 61.9 | > 25 | > 800 |  | 
CCCCCCCCCCCCN1c2nccc[n+]2C[C@@]1(O)c1ccccc1.[Br-] | Active |  | 27.5 | > 25 | > 800 | Active | 
CCCCCCCCCCCCCCN1c2nccc[n+]2C[C@@]1(O)c1ccccc1.[Br-] |  |  | 180 | > 25 | > 800 |  | 
CCCCCCCCCCCCCN1c2nccc[n+]2C[C@@]1(O)c1ccccc1.[Br-] |  |  | 81.6 | > 25 | > 800 |  | 
Nc1ncc(-c2ccc(F)cc2)[nH]1 | inactive | inactive |  |  |  |  | growth inhibition (GI) [9]: inactive; growth inhibition (GI) [10]: inactive
Brc1ccc(-c2cnc(NC3CCCC3)[nH]2)cc1 | inactive | inactive | 12.1 |  | 7.2 |  | growth inhibition (GI) [11]: inactive; growth inhibition (GI) [12]: inactive
CCCCCCCCCCCN1c2nccc[n+]2C[C@@]1(O)c1ccccc1.[Br-] | Active |  | 24.6 | > 25 | > 800 | Active | 
CCCCCNc1ncc(-c2ccc(Br)cc2)[nH]1 | inactive | inactive | 3.1 |  | 10.2 | Active | growth inhibition (GI) [11]: Active; growth inhibition (GI) [12]: inactive
Nc1ncc(-c2ccc([N+](=O)[O-])cc2)[nH]1 | inactive | inactive |  |  |  | Active | growth inhibition (GI) [13]: Active; growth inhibition (GI) [10]: inactive
Nc1ncc(-c2ccc(Br)cc2)[nH]1 |  | inactive |  |  |  |  | growth inhibition (GI) [14]: inactive; growth inhibition (GI) [10]: Active
CCCCNc1ncc(-c2ccc(Br)cc2)[nH]1 | inactive | inactive | 7.1 |  | 9.8 |  | growth inhibition (GI) [11]: inactive; growth inhibition (GI) [12]: inactive
